Entries after “also recorded” stand apart in the source; their conditions may differ. Marks after values point to notes of the source that are not given here.
What was measured:
[1] = once daily; combination setting; patients with solid tumors; cited from earlier work
[2] = not assessed in this study; cited from earlier work
[3] = 100-mg dose of ipatasertib coadministered with itraconazole; cited from earlier work
[4] = radiolabeled ipatasertib; ref data on file; cited from earlier work
P‐glycoprotein (P‐gp) = conditions: cited from earlier work
[5] = cited from earlier work
[6] = Phase 1 open-label single-dose hepatic impairment PK study of ipatasertib; format: in vivo, human; conditions: for tlast: 100 mg ipatasertib single oral, median (min-max); for AUC0‐∞, Test/Reference geometric mean ratio / Cmax, Test/Reference geometric mean ratio: (90%CI) where printed
Summary of the method: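 Open-label, parallel-group design: subjects with mild, moderate or severe hepatic impairment (Child-Pugh or NCI-ODWG) vs matched normal-function controls. Single oral 100 mg dose with 240 mL water after ≥8 h fast, then fasting ≥4 h. Plasma was sampled predose to day 15 for parent and M1, assayed with stable-labeled internal standards. Log-transformed AUC0‐∞ and Cmax were compared test vs reference with back-transformed geometric mean ratios and 90% CIs.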

[7] = Safety and tolerability in the hepatic impairment study; format: in vivo, human
CYP3A4 = conditions: cited from earlier work
[8] = cited from earlier work; remark: listed apart in the source
[9] = Mild vs normal, Child-Pugh, listed as ipatasertib
[10] = Mild vs normal, NCI-ODWG, listed as ipatasertib
[11] = Moderate vs normal, Child-Pugh, listed as ipatasertib
[12] = Moderate vs normal, NCI-ODWG, listed as ipatasertib
[13] = Severe vs normal, Child-Pugh, listed as ipatasertib
[14] = Severe vs normal, NCI-ODWG, listed as ipatasertib
[15] = moderate or severe hepatic impairment, either method of classification

CC(C)NC[C@@H](C(=O)N1CCN(c2ncnc3c2[C@H](C)C[C@H]3O)CC1)c1ccc(Cl)cc1 [Ipatasertib]
maximum tolerated dose [1]: 400 mg
overall mean percentage unbound in human plasma [2]: 63.6%
increase of ipatasertib exposures with itraconazole [3]: ≈ 5 fold
parent drug eliminated in urine [4]: ≈ 8%
total administered dose eliminated in urine [4]: ≈ 19%
substrate of P‐glycoprotein (P‐gp) (P‐glycoprotein (P‐gp)): substrate
median half‐life (t1/2) ([5]; 400-mg dose in patients): ≈ 45 hours
dose proportionality ([5]; single dose, doses of 100 to 800 mg, dose escalation study): close to dose proportionality
tlast ([6]; Child-Pugh, Healthy (N = 13)): 120.0 (72.0‐120.4) h
tlast ([6]; Child-Pugh, Mild (N = 8)): 120.0 (48.0‐168.0) h
tlast ([6]; Child-Pugh, Moderate (N = 8)): 216.0 (146.5‐334.5) ^b h
tlast ([6]; Child-Pugh, Severe (N = 7)): 192.2 (167.7‐336.0) ^c h
tlast ([6]; NCI-ODWG, Healthy (N = 21)): 120.0 (48.0‐240.0) h
tlast ([6]; NCI-ODWG, Mild (N = 5)): 144.1 (96.0‐168.0)^c h
tlast ([6]; NCI-ODWG, Moderate (N = 5)): 240.8 (168.0‐334.5)^c h
tlast ([6]; NCI-ODWG, Severe (N = 5)): 216.4 (167.7‐336.0) h
systemic exposure compared to normal hepatic function ([6]; Child-Pugh mild hepatic impairment): comparable; also recorded: no appreciable difference
apparent plasma clearance lower than normal hepatic function ([6]; Child-Pugh moderate): ≈ 2.5 fold
apparent volume of distribution lower than normal hepatic function ([6]; Child-Pugh moderate): ~1.6 fold
mean elimination t1/2 longer than normal hepatic function ([6]; Child-Pugh moderate): ≈ 1.7 fold
increase in systemic exposure (AUC0‐∞) compared to normal hepatic function ([6]; Child-Pugh moderate hepatic impairment): ≈ 2 fold
apparent plasma clearance lower than normal hepatic function ([6]; Child-Pugh severe): ≈ 2.9 fold
apparent volume of distribution lower than normal hepatic function ([6]; Child-Pugh severe): ~2.1 fold
mean elimination t1/2 longer than normal hepatic function ([6]; Child-Pugh severe): ~1.5 fold
increase in systemic exposure (AUC0‐∞) compared to normal hepatic function ([6]; Child-Pugh severe hepatic impairment): ~3 fold
AUC0‐∞, Test/Reference geometric mean ratio ([6]; Mild vs normal, Child-Pugh): 89.5%
Cmax, Test/Reference geometric mean ratio ([6]; Mild vs normal, Child-Pugh): 98.6%
AUC0‐∞, Test/Reference geometric mean ratio [6, 9]: 89.5 (65.1‐123.2) %
Cmax, Test/Reference geometric mean ratio [6, 9]: 98.6 (52.8‐184.0) %
AUC0‐∞, Test/Reference geometric mean ratio ([6]; Mild vs normal, NCI-ODWG): 153.6%
Cmax, Test/Reference geometric mean ratio ([6]; Mild vs normal, NCI-ODWG): 101.1%
AUC0‐∞, Test/Reference geometric mean ratio [6, 10]: 153.6 (87.7‐269.2) %
Cmax, Test/Reference geometric mean ratio [6, 10]: 101.1 (35.9‐284.8) %
AUC0‐∞, Test/Reference geometric mean ratio ([6]; Moderate vs normal, Child-Pugh): 261.5%
Cmax, Test/Reference geometric mean ratio ([6]; Moderate vs normal, Child-Pugh): 184.1%
AUC0‐∞, Test/Reference geometric mean ratio [6, 11]: 261.5 (191.2‐357.5) %
Cmax, Test/Reference geometric mean ratio [6, 11]: 184.1 (112.2‐302.0) %
AUC0‐∞, Test/Reference geometric mean ratio ([6]; Moderate vs normal, NCI-ODWG): 339.1%
Cmax, Test/Reference geometric mean ratio ([6]; Moderate vs normal, NCI-ODWG): 198.1%
AUC0‐∞, Test/Reference geometric mean ratio [6, 12]: 339.1 (241.7‐475.6) %
Cmax, Test/Reference geometric mean ratio [6, 12]: 198.1 (109.5‐358.4) %
AUC0‐∞ higher than normal hepatic function ([6]; NCI-ODWG mild): ≈ 1.5 fold
Cmax compared to normal hepatic function ([6]; NCI-ODWG mild): similar
AUC0‐∞, Test/Reference geometric mean ratio ([6]; Severe vs normal, Child-Pugh): 298.1%
Cmax, Test/Reference geometric mean ratio ([6]; Severe vs normal, Child-Pugh): 163.8%
AUC0‐∞, Test/Reference geometric mean ratio [6, 13]: 298.1 (228.4‐389.0) %
Cmax, Test/Reference geometric mean ratio [6, 13]: 163.8 (86.4‐310.3) %
AUC0‐∞, Test/Reference geometric mean ratio ([6]; Severe vs normal, NCI-ODWG): 267.0%
Cmax, Test/Reference geometric mean ratio ([6]; Severe vs normal, NCI-ODWG): 155.2%
AUC0‐∞, Test/Reference geometric mean ratio [6, 14]: 267.0 (195.6‐364.3) %
Cmax, Test/Reference geometric mean ratio [6, 14]: 155.2 (70.7‐340.9) %
Tmax ([6]; human, plasma, po, 100 mg, median tmax, across all the groups, single oral 100-mg dose, Child-Pugh): 30 to 60 min
AUC0‐∞ increase compared to normal hepatic function [6, 15]: ~3 fold
Cmax increase compared to normal hepatic function [6, 15]: ≈ 2 fold
total AEs reported ([7]; all 36 subjects): 12 AEs
discontinuation due to AEs ([7]; in vivo): no subjects were discontinued
AEs reported ([7]; mild hepatic impairment): 3 AEs
subjects with AEs ([7]; mild hepatic impairment): 2 subjects
AEs reported ([7]; moderate hepatic impairment): 3 AEs
subjects with AEs ([7]; moderate hepatic impairment): 3 subjects
AEs reported ([7]; normal hepatic function): 1 AE
subjects with AEs ([7]; normal hepatic function): 1 subject
AE of orthostatic hypotension assessed as severe (grade 3) ([7]; one subject with moderate hepatic impairment): 1 AE
AEs reported ([7]; severe hepatic impairment): 5 AEs
subjects with AEs ([7]; severe hepatic impairment): 3 subjects
overall safety and tolerability ([7]; single oral dose of 100 mg, normal hepatic function and hepatic impairment): generally safe and well tolerated
substrate of CYP3A4 (CYP3A4): sensitive substrate

O=C(c1ccc(F)c(F)c1Nc1ccc(I)cc1F)N1CC(O)([C@@H]2CCCCN2)C1 [cobimetinib]
exposure in subjects with normal and mildly impaired hepatic function [8]: comparable exposure

COc1cc2ncnc(Nc3ccc(F)c(Cl)c3)c2cc1NC(=O)/C=C/CN1CCCCC1 [dacomitinib]
exposure in subjects with normal and mildly impaired hepatic function [8]: comparable exposure

CCN(CC)CCNC(=O)c1c(C)[nH]c(/C=C2\C(=O)Nc3ccc(F)cc32)c1C [sunitinib]
exposure in subjects with normal and mildly impaired hepatic function [8]: comparable exposure

CC1(C)CCC(CN2CCN(c3ccc(C(=O)NS(=O)(=O)c4ccc(NCC5CCOCC5)c([N+](=O)[O-])c4)c(Oc4cnc5[nH]ccc5c4)c3)CC2)=C(c2ccc(Cl)cc2)C1 [venetoclax]
exposure in subjects with normal and mildly impaired hepatic function [8]: comparable exposure

— article PMC9303630 (Journal of Clinical Pharmacology, 2021)
